Experimental data as given in the M2OR odorant receptor database.
Where a chain is given by its changes, count along the chain named.

Assays:
Conditions in all cases: stereoisomer not certain
OR8I2 (Homo sapiens) = target: T1, OR8I2 (Homo sapiens) (UniProt Q8N0Y5)
T1 sequence (whole entry): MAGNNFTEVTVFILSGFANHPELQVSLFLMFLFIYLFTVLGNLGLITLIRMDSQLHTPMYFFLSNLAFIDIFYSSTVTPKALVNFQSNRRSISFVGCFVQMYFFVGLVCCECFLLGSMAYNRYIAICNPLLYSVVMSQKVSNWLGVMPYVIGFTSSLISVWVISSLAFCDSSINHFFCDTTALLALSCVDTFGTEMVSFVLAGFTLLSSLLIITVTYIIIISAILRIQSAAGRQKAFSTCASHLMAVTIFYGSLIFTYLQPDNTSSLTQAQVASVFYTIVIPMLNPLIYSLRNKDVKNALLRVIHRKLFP
Summary of the method: (§1)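 Each entry records the cell line, G-protein, co-transfected protein and tags used. Methods varied with the source, often transient luciferase assays in mammalian cell lines. A receptor–molecule pair is called responsive (active) if the original authors judged its signal statistically different from baseline and non-responsive (inactive) otherwise.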

OR8J1 (Homo sapiens) = target: T2, OR8J1 (Homo sapiens) (UniProt Q8NGP2)
T2 sequence (whole entry): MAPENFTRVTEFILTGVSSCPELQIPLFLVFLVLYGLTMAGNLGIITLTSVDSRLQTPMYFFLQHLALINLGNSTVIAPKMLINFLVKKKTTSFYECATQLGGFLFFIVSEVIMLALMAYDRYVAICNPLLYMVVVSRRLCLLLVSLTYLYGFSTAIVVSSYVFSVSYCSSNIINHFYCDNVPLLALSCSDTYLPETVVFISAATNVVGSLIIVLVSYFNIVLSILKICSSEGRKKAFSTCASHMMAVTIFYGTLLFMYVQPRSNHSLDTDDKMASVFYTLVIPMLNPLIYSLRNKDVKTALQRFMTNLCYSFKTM
Summary of the method: as §1

OR8J2 (Homo sapiens) = OR8J2 (Homo sapiens) (UniProt Q8NGG1)
Sequence of OR8J2 (Homo sapiens) (Q8NGG1 whole entry): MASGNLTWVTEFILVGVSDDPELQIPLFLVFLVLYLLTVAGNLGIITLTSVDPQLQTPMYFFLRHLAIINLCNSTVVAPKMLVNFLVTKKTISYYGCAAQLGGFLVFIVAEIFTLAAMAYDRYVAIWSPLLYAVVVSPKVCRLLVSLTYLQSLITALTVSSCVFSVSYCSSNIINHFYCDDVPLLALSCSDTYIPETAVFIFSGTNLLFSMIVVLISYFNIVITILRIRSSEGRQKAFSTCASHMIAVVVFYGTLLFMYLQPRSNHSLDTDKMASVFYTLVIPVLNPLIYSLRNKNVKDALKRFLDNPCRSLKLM
Summary of the method: as §1

OR8J3 (Homo sapiens) = target: T3, OR8J3 (Homo sapiens) (UniProt Q8NGG0)
T3 sequence (whole entry): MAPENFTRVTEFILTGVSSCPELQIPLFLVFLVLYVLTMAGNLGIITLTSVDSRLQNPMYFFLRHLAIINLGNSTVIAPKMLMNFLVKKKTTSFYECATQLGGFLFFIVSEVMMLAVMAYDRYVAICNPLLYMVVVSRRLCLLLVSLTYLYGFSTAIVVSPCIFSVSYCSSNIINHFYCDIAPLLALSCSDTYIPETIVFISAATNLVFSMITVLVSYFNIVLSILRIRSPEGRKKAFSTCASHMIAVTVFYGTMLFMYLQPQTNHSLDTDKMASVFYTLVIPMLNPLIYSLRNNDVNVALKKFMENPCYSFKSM
Summary of the method: as §1

OR8K1 (Homo sapiens) = target: T4, OR8K1 (Homo sapiens) (UniProt Q8NGG5)
T4 sequence (whole entry): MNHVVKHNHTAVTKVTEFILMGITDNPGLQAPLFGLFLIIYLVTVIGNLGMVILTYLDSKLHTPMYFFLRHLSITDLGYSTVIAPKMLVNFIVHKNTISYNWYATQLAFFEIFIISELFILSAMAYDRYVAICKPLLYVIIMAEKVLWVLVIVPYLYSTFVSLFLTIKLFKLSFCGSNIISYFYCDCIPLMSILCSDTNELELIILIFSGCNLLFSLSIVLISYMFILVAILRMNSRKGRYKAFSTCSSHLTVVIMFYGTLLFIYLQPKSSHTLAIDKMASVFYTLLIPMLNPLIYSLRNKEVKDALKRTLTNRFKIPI
Summary of the method: as §1

OR8K3 (Homo sapiens) = target: T5, OR8K3 (Homo sapiens) (UniProt Q8NH51)
T5 sequence (whole entry): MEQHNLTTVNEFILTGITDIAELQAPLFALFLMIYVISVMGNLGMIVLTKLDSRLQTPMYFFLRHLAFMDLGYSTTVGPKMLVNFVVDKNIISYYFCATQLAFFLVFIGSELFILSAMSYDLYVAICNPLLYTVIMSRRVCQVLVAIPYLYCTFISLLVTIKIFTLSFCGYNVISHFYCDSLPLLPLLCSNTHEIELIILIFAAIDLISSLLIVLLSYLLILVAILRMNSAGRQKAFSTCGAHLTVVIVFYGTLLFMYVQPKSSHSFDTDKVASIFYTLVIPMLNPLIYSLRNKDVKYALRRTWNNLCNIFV
Summary of the method: as §1

OR8K5 (Homo sapiens) = target: T6, OR8K5 (Homo sapiens) (UniProt Q8NH50)
T6 sequence (whole entry): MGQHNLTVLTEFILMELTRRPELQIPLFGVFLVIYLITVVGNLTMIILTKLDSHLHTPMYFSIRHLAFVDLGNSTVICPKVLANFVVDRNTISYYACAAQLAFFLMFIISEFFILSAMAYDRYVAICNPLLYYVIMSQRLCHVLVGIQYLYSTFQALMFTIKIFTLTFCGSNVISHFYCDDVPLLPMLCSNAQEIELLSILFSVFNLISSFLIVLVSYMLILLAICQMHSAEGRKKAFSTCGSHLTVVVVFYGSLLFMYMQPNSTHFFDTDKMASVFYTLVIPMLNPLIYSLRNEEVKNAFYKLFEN
Summary of the method: as §1

OR8S1 (Homo sapiens) = target: T7, OR8S1 (Homo sapiens) (UniProt Q8NH09)
T7 sequence (whole entry): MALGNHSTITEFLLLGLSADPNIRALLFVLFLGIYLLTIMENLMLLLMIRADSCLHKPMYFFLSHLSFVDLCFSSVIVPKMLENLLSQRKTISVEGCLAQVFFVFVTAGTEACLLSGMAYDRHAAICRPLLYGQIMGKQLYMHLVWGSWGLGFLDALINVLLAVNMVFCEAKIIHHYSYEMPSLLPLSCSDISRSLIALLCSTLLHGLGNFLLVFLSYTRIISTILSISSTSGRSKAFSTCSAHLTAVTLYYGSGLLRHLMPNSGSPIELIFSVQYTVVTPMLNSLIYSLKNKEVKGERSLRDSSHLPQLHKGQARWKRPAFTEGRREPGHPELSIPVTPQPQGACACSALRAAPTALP
Summary of the method: as §1

OR8U1 (Homo sapiens) = target: T8, OR8U1 (Homo sapiens) (UniProt Q8NH10)
T8 sequence (whole entry): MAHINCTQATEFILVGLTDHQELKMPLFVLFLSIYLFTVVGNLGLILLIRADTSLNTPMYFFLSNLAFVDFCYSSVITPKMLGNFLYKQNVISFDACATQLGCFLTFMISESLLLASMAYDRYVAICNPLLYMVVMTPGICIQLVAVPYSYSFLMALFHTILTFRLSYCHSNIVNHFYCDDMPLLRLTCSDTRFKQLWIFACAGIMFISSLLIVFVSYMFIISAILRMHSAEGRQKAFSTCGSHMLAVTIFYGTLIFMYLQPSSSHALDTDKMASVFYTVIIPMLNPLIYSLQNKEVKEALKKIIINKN
Summary of the method: as §1

OR8U3 (Homo sapiens) = target: T9, OR8U3 (Homo sapiens) (UniProt Q8NH85)
T9 sequence (whole entry): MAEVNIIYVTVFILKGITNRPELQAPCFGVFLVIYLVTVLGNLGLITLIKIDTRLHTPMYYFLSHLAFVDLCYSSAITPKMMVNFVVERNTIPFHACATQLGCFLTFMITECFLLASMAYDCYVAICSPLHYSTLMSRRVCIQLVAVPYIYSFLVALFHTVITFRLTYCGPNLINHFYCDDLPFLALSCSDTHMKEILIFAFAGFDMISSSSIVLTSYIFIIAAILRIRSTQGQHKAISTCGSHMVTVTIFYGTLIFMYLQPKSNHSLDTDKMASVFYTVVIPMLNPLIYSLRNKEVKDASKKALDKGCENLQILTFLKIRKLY
Summary of the method: as §1

OR8U8 (Homo sapiens) = target: T10, OR8U8 (Homo sapiens) (UniProt P0C7N1)
T10 sequence (whole entry): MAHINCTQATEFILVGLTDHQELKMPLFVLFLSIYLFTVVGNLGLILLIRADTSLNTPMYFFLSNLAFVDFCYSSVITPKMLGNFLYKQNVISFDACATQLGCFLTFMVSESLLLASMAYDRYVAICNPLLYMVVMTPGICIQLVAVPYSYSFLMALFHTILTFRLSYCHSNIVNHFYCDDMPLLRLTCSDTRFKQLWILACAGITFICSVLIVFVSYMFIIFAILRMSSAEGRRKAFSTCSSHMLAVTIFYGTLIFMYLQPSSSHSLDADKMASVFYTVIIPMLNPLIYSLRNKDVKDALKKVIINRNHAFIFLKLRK
Summary of the method: as §1

OR8U9 (Homo sapiens) = target: T11, OR8U9 (Homo sapiens) (UniProt P0C7N5)
T11 sequence (whole entry): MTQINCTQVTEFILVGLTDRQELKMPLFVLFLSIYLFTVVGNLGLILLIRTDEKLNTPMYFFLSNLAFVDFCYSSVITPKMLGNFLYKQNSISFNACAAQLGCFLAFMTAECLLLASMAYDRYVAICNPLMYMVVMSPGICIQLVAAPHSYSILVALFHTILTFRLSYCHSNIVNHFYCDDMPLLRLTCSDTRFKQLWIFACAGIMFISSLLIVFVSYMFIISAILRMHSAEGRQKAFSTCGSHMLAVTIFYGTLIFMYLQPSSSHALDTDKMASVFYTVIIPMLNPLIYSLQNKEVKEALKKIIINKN
Summary of the method: as §1

OR9A2 (Homo sapiens) = target: T12, OR9A2 (Homo sapiens) (UniProt Q8NGT5)
T12 sequence (whole entry): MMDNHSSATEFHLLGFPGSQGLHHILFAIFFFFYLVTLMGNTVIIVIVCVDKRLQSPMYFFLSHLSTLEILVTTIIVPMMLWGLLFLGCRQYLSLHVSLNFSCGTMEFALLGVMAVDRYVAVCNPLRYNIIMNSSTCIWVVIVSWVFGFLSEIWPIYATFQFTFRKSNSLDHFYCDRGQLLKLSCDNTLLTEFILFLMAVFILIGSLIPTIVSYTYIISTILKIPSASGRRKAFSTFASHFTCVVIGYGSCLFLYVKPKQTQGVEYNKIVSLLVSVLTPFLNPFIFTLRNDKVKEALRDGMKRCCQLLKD
Summary of the method: as §1

OR8J1 = tested on: T13, OR8J1
T13 sequence (whole entry): T2 sequence (whole entry) with Y120C
Summary of the method: as §1

OR8J3 E4V = tested on: T14, OR8J3 E4V
T14 sequence (whole entry): T3 sequence (whole entry) with E4V
Summary of the method: as §1

OR8U8 [1] = tested on: T15, OR8U8
T15 sequence (whole entry): T10 sequence (whole entry) with V109I, S112C
Summary of the method: as §1

OR8U8 [2] = tested on: T16, OR8U8; remark: listed apart in the source
T16 sequence (whole entry): T10 sequence (whole entry) with H20R, V109I, R165C
Summary of the method: as §1

OR8U9 T2A Q3H Q293R = tested on: T17, OR8U9 T2A Q3H Q293R
T17 sequence (whole entry): T11 sequence (whole entry) with T2A, Q3H, Q293R
Summary of the method: as §1

OR8U9 = tested on: T18, OR8U9
T18 sequence (whole entry): T11 sequence (whole entry) with Q293R
Summary of the method: as §1

OR9A2 C304Y = tested on: T19, OR9A2 C304Y
T19 sequence (whole entry): T12 sequence (whole entry) with C304Y
Summary of the method: as §1

Measured: odorant receptor agonist call

CC1CCCCCCCCCCCCC(=O)C1 (stereo not given)
not listed: OR8J1 | OR8J3 E4V | OR8U8 [1] | OR8U8 [2] | OR8U9 T2A Q3H Q293R | OR8U9 | OR9A2 C304Y
inactive: all other assays above

CC1=C(O)C(=O)OC1C (stereo not given)
not listed: OR8J2 (Homo sapiens) | OR8U8 (Homo sapiens)
inactive: all other assays above

CCC1OC(=O)C(O)=C1C (stereo not given)
not listed: OR8J2 (Homo sapiens) | OR8U8 (Homo sapiens)
inactive: all other assays above

CC1=C(O)C(=O)C(C)O1 (stereo not given)
not listed: OR8J2 (Homo sapiens) | OR8U8 (Homo sapiens)
inactive: all other assays above

CCCC(S)CCOC(C)=O (stereo not given)
not listed: OR8J2 (Homo sapiens) | OR8U8 (Homo sapiens)
inactive: all other assays above

Cc1cnc(C)c(C)n1
not listed: OR8J2 (Homo sapiens) | OR8U8 (Homo sapiens)
inactive: all other assays above

CCCCCCC=CCCC=O
not listed: OR8J2 (Homo sapiens) | OR8U8 [1] | OR8U8 [2]
inactive: all other assays above
